A1 apoptosis 2: blocks A1, raising caspase activity; MEF A1-2A-BIM cells, caspase-Glo luminescence, 3 h; percent of clofoctol response, DMSO zero; caspase activation, % (test concentration not listed); 24,000 tested, under 10 active; in the data active means caspase activation above about 5.9%
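System: mouse embryonic fibroblasts co-expressing A1 and BIM (A1-2A-BIM), primed for A1 dependence; amount: 2500 cells/well; doses: 50 nL pinned compound; schedule: cells settled overnight, compound exposure 3 h at 37 °C, 5% CO2; detection: Caspase-Glo 3/7 luminescence, 1 h at room temperature; read-out: Caspase-3/7 activation, seen as rise in luminescence signal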
T cruzi intra: intracellular Trypanosoma cruzi inhibition | intracellular Trypanosoma cruzi in host cells, plate reader | activity score (inhibition), % at 5.01 µM | 22,000 tested, 4.9% active | AID 651903; in the data active means activity score above about 55%;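 further: parasites and compound incubated about four days before reading; 0% = median of neutral control wells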
INS-1E rescue: rescue of cytokine-induced death in INS-1E beta cells. INS-1E cytokine-induced death, ATP luminescence, 48 h; normalised: neutral wells 0, positive control 100. 20,000 tested, 0.1% active. AID 488910. protection from cytokine-induced ATP loss, % at 10 µM;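 active means mean replicate protection from cytokine-induced ATP loss at least 50% and at least 75% of replicates each reaching 50%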
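assay system = INS-1E rat insulinoma cells | amount = 8000 cells per well | medium = phenol-red-free RPMI with 5% fetal bovine serum | doses = one compound concentration, pin transfer | timing = 48 h cytokine plus compound treatment, 10 min reagent incubation | also added = IL-1β, TNF-α and IFN-γ cytokine mix | signal = CellTiter-Glo luminescence measuring cellular ATP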
Starred values were filed as active, the others as inactive; ? = inconclusive; . = no result shown. This excerpt belongs to a sample that is enriched for hits.

SMILES | A1 apoptosis 2 | T cruzi intra | INS-1E rescue
C[C@@H]1CN([C@@H](C)CO)C(=O)c2cccc(NC(=O)c3nc4ccccc4s3)c2O[C@H]1CN(C)Cc1ccc2c(c1)OCO2 | -1 | 61* | -25
COc1ccc(Br)cc1/C=N/NC(=O)c1ccc(C(=O)NO)cc1 | 1 | -3 | 16
Cc1noc(C)c1S(=O)(=O)N(C)C[C@@H]1OCCCC[C@H](C)Oc2ccc(NS(C)(=O)=O)cc2C(=O)N([C@H](C)CO)C[C@H]1C | -1 | . | .
Cc1ccc(S(=O)(=O)N(C)C[C@H]2Oc3ccc(NS(=O)(=O)c4cccs4)cc3CC(=O)N([C@H](C)CO)C[C@H]2C)cc1 | -1 | 72* | -16
CC(C)NC(=O)N(C)C[C@H]1OCCCC[C@H](C)Oc2ccc(NC(=O)C3CCCCC3)cc2C(=O)N([C@@H](C)CO)C[C@@H]1C | 0 | . | .
C[C@@H]1CN([C@H](C)CO)C(=O)c2cc(NC(=O)Nc3cccc4ccccc34)ccc2O[C@H]1CN(C)Cc1ccc(Cl)c(Cl)c1 | -1 | 58* | -34
COc1ccc(S(=O)(=O)N(C)C[C@H]2Oc3c(NC(=O)c4ccc(-c5nccs5)cc4)cccc3C(=O)N([C@H](C)CO)C[C@H]2C)cc1 | . | 32 | 9
Cc1ccccc1/C=N/NC(=O)CCCCCCC(=O)Nc1ccccc1O | 2 | 5 | 1
C[C@H](CO)N1C[C@H](C)[C@H](CN(C)S(=O)(=O)c2cccs2)Oc2ncc(C#Cc3cccc(F)c3)cc2C1=O | . | 71* | .
O=C(CCCCCC(=O)N/N=C/c1ccncc1Br)NO | 0 | . | .
C[C@H]1CN([C@@H](C)CO)C(=O)c2cccc(NC(=O)CCCCCC(=O)Nc3ccccc3N)c2O[C@H]1CN(C)Cc1ccc(Cl)c(Cl)c1 | 1 | 70* | 9
COc1ccc2[nH]c(=O)[nH]c(=O)c2c1 | 0 | . | .
O=C1O[C@@H](c2ccccc2)[C@@H](c2ccccc2)N2[C@@H](c3ccc(OCCO)cc3)[C@]3(C(=O)Nc4ccc(C#CC5(O)CCCCCC5)cc43)[C@@H](C(=O)NC[C@H](O)c3ccccc3)[C@H]12 | 1 | . | .
COC(=O)CCCCCCC(=O)N/N=C/c1ccc(N(C)CCO)cc1 | 0 | 22 | 1
O=C(NO)c1ccc(C(=O)N/N=C/c2cccc(B(O)O)c2)cc1 | -1 | 9 | 12
C[C@@H]1CN([C@@H](C)CO)C(=O)Cc2cc(NC(=O)Nc3ccccc3)ccc2O[C@@H]1CN(C)Cc1ccc(C(=O)Nc2ccccc2N)cc1 | . | ? | -14
C[C@H](CO)N1C[C@H](C)[C@H](CN(C)S(=O)(=O)c2ccc(F)cc2)Oc2ncc(C#Cc3ccccc3)cc2C1=O | . | 62* | .
C[C@@H]1CN([C@@H](C)CO)C(=O)c2cccc(NC(=O)NC3CCCCC3)c2O[C@@H]1CN(C)Cc1ccc(Cl)c(Cl)c1 | -1 | -52 | -18
O=C(N/N=C/c1cc(I)cc(I)c1O)c1ccccn1 | 0 | 91* | -107
COc1ccc(S(=O)(=O)NC2CCN(Cc3cccc(OCCO)c3)CC2)cc1 | 0 | . | .
C[C@H]1CN([C@@H](C)CO)C(=O)Cc2cc(NC(=O)Nc3ccc(C(F)(F)F)cc3)ccc2O[C@H]1CN(C)S(=O)(=O)c1cccs1 | -1 | 9 | -9
O=C1O[C@@H](c2ccccc2)[C@@H](c2ccccc2)N2[C@@H](c3ccc(OCCO)cc3)[C@]3(C(=O)Nc4ccccc43)[C@@H](C(=O)N3CCCCCCC3)[C@H]12 | 0 | . | .
C[C@@H]1CN([C@@H](C)CO)C(=O)c2cccc(NC(=O)c3ccncc3)c2O[C@@H]1CN(C)Cc1ccc(Oc2ccccc2)cc1 | 2 | 78* | -20
COc1ccc([Si](C)(C)[C@@H]2[C@@H](CCO)O[C@]3(C(=O)N4c5c(cc(OC)cc53)C(C)=CC4(C)C)[C@H]2C)cc1 | 27* | . | .
C[C@H]1CN([C@@H](C)CO)C(=O)c2cccc(NC(=O)C3CCCCC3)c2O[C@H]1CN(C)Cc1ccc(C(=O)Nc2ccccc2N)cc1 | . | 66* | 3
C[C@@H]1CN([C@H](C)CO)C(=O)c2cccc(NC(=O)c3nc4ccccc4s3)c2O[C@H]1CN(C)Cc1ccc(Cl)c(Cl)c1 | . | 51 | -60
C[C@@H]1CN([C@H](C)CO)C(=O)c2cc(NC(=O)Nc3ccccc3)ccc2O[C@@H]1CN(C)Cc1ccc(C(F)(F)F)cc1 | . | -5 | .
O=C(NO)c1cccc(C(=O)N/N=C/c2cccc(OCCO)c2)c1 | -2 | -9 | -2
